ChEMBL document CHEMBL1212700, “Small-molecule aggregates inhibit amyloid polymerization” (Nat Chem Biol, 2008)
Active and inactive are the calls of the source. The rule behind the calls is not given here.

What was measured:
[1] = biological target: T1, Eukaryotic peptide chain release factor GTP-binding subunit (Saccharomyces cerevisiae) (UniProt P05453); assay: Inhibition of polyhistidine tagged yeast prion protein Sup35 expressed in Escherichia coli BL21 (DE3) assessed as inhibition of amyloid polymerization at 30 uM by thioflavin T fluorescence assay relative to untreated control
T1 sequence (whole entry): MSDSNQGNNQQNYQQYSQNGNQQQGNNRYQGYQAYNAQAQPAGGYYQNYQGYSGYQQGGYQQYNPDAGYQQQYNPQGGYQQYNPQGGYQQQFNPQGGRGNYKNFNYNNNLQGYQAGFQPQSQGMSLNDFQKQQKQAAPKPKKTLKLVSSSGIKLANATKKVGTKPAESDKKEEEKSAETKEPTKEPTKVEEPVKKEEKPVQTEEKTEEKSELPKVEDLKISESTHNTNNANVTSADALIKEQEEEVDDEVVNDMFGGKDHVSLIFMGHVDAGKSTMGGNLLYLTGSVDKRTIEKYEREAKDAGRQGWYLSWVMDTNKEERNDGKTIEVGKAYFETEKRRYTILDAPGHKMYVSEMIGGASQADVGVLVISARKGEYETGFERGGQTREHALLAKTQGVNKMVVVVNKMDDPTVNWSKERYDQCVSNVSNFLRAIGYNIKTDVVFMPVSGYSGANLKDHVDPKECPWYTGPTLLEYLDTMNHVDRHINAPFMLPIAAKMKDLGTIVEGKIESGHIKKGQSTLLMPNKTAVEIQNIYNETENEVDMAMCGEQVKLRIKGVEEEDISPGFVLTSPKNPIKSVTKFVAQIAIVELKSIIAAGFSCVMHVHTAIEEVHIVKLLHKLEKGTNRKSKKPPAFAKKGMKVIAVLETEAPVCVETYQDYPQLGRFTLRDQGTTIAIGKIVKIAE
Procedure, shortened: (§1)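 Sup35 fibrillization followed by thioflavin T fluorescence in seeded and unseeded polymerization reactions. For BSA lines, BSA added from a 20 mg ml−1 solution to a final 5 mg ml−1. Inhibition is relative to untreated reactions.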

[2] = biological target: T1, Eukaryotic peptide chain release factor GTP-binding subunit (Saccharomyces cerevisiae); assay: Inhibition of polyhistidine tagged yeast prion protein Sup35 expressed in Escherichia coli BL21 (DE3) assessed as inhibition of amyloid polymerization at 30 uM in presence of 5 mg/ml BSA by thioflavin T fluorescence assay relative to untreated control; procedure, shortened: as §1
Mus musculus [3] = species on record: Mus musculus; assay: Inhibition of mouse prion protein (89-230) assessed as inhibition of amyloid polymerization at 25 uM by thioflavin T fluorescence assay relative to untreated control
Procedure, shortened: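 Mouse prion protein (recMoPrP) fibrillization monitored by thioflavin T fluorescence; reactions contained 3 M urea.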

Mus musculus [4] = species on record: Mus musculus; assay: Inhibition of mouse prion protein (89-230) assessed as assessed as inhibition of fiber formation at 50 uM by transmission electron microscopy
Procedure, shortened: (§2)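 Transmission electron microscopy of recMoPrP (50 μM compound) or Sup35 (100 μM compound) polymerized in the presence of compound, scored for fibre formation.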

Mus musculus [5] = species on record: Mus musculus; assay: Inhibition of mouse prion protein (89-230) assessed as assessed as coating of prion protein with […] particles at 50 uM by transmission electron microscopy
Procedure, shortened: (§3)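 Preformed fibres (recMoPrP at 50 μM compound, Sup35 at 100 μM compound) were mixed with compound, then examined by transmission electron microscopy for colloidal particles coating the fibres.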

[6] = biological target: T1, Eukaryotic peptide chain release factor GTP-binding subunit (Saccharomyces cerevisiae); assay: Inhibition of yeast prion protein Sup35 infection of PSI yeast spheroplast cells at 200 uM
Procedure, shortened: (§4)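 Yeast made infection-competent by enzymatic digestion of the cell wall, then exposed to Sup35 prion with compound; infectivity scored. EC50 derived from a 40–200 μM concentration series.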

[7] = biological target: T1, Eukaryotic peptide chain release factor GTP-binding subunit (Saccharomyces cerevisiae); conditions: at 50 µM
[8] = biological target: T1, Eukaryotic peptide chain release factor GTP-binding subunit (Saccharomyces cerevisiae); conditions: at 50 µM; remark: listed apart in the source
[9] = Inhibition of Beta-lactamase at 35 uM in presence of 0.01% Triton X-100 by nitrocefin hydrolysis assay
[10] = Inhibition of Beta-lactamase at 35 uM by nitrocefin hydrolysis assay
[11] = biological target: T1, Eukaryotic peptide chain release factor GTP-binding subunit (Saccharomyces cerevisiae); assay: Inhibition of polyhistidine tagged yeast prion protein Sup35 expressed in Escherichia coli BL21 (DE3) assessed as inhibition of amyloid polymerization preincubation of seed fibers and compound for 5 mins at 100 uM by thioflavin T fluorescence assay relative to untreated control
[12] = Inhibition of dynamic light scattering at 25 uM by thioflavin T fluorescence assay relative to untreated control; type: physicochemical
Procedure, shortened: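 Sup35 fibrillization was tracked by dynamic light scattering, which served as a check against spectroscopic interference in the thioflavin T fluorescence read-out. Inhibition was scored against the reaction without compound.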

[13] = biological target: T1, Eukaryotic peptide chain release factor GTP-binding subunit (Saccharomyces cerevisiae); assay: Inhibition of polyhistidine tagged yeast prion protein Sup35 expressed in Escherichia coli BL21 (DE3) assessed as inhibition of amyloid polymerization at 100 uM by thioflavin T fluorescence assay relative to untreated control; procedure, shortened: as §1
[14] = biological target: T1, Eukaryotic peptide chain release factor GTP-binding subunit (Saccharomyces cerevisiae); assay: Inhibition of polyhistidine tagged yeast prion protein Sup35 expressed in Escherichia coli BL21 (DE3) assessed as inhibition of amyloid polymerization at 50 uM in presence of 0.5% seed fibres by thioflavin T fluorescence assay relative to untreated control
Procedure, shortened: (§5)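 Seeded Sup35 polymerization read by thioflavin T fluorescence, with seed at 0.5%, 1% or 5% and compound at fixed 50 μM. Preincubation line: 5-min preincubation before polymerization.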

[15] = biological target: T1, Eukaryotic peptide chain release factor GTP-binding subunit (Saccharomyces cerevisiae); assay: Inhibition of polyhistidine tagged yeast prion protein Sup35 expressed in Escherichia coli BL21 (DE3) assessed as inhibition of amyloid polymerization at 50 uM in presence of 1% seed fibres by thioflavin T fluorescence assay relative to untreated control; procedure, shortened: as §5
[16] = biological target: T1, Eukaryotic peptide chain release factor GTP-binding subunit (Saccharomyces cerevisiae); assay: Inhibition of polyhistidine tagged yeast prion protein Sup35 expressed in Escherichia coli BL21 (DE3) assessed as inhibition of amyloid polymerization at 50 uM in presence of 5% seed fibres by thioflavin T fluorescence assay relative to untreated control; procedure, shortened: as §5
Saccharomyces cerevisiae = assay: Toxicity in PSI yeast spheroplast cells infected with yeast prion protein Sup35; type: organism-based
[17] = biological target: T1, Eukaryotic peptide chain release factor GTP-binding subunit (Saccharomyces cerevisiae); assay: Inhibition of polyhistidine tagged yeast prion protein Sup35 expressed in Escherichia coli BL21 (DE3) assessed as inhibition of amyloid polymerization at 10 uM in presence of 5 mg/ml BSA by thioflavin T fluorescence assay relative to untreated control; procedure, shortened: as §1
[18] = biological target: T1, Eukaryotic peptide chain release factor GTP-binding subunit (Saccharomyces cerevisiae); assay: Inhibition of polyhistidine tagged yeast prion protein Sup35 expressed in Escherichia coli BL21 (DE3) assessed as inhibition of amyloid polymerization at 10 uM by thioflavin T fluorescence assay relative to untreated control; procedure, shortened: as §1
Mus musculus [19] = species on record: Mus musculus; conditions: at 50 µM
[20] = Inhibition of dynamic light scattering at 20 uM by thioflavin T fluorescence assay relative to untreated control; type: physicochemical
Procedure, shortened: (§6)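 Sup35 polymerization followed by dynamic light scattering rather than ThT fluorescence, as a control for spectroscopic interference; percent inhibition of the DLS signal.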

[21] = biological target: T2, Eukaryotic peptide chain release factor GTP-binding subunit (Saccharomyces cerevisiae, UniProt P05453); assay: Inhibition of polyhistidine tagged yeast prion protein Sup35 expressed in Escherichia coli BL21 (DE3) assessed as inhibition of amyloid polymerization by thioflavin T fluorescence assay relative to untreated control; procedure, shortened: as §1
T2 sequence (P05453 whole entry): T1 sequence (whole entry)

[22] = Inhibition of dynamic light scattering at 2 uM by thioflavin T fluorescence assay relative to untreated control; type: physicochemical; procedure, shortened: as §6
[23] = biological target: T1, Eukaryotic peptide chain release factor GTP-binding subunit (Saccharomyces cerevisiae); assay: Inhibition of polyhistidine tagged yeast prion protein Sup35 expressed in Escherichia coli BL21 (DE3) assessed as coating of prion protein with […] particles at 100 uM by transmission electron microscopy; procedure, shortened: as §3
[24] = biological target: T1, Eukaryotic peptide chain release factor GTP-binding subunit (Saccharomyces cerevisiae); assay: Inhibition of polyhistidine tagged yeast prion protein Sup35 expressed in Escherichia coli BL21 (DE3) assessed as inhibition of fiber formation at 100 uM by transmission electron microscopy; procedure, shortened: as §2
[25] = Inhibition of Beta-lactamase at 30 uM in presence of 0.01% Triton X-100 by nitrocefin hydrolysis assay
[26] = Inhibition of Beta-lactamase at 30 uM by nitrocefin hydrolysis assay
[27] = biological target: T1, Eukaryotic peptide chain release factor GTP-binding subunit (Saccharomyces cerevisiae); assay: Inhibition of yeast prion protein Sup35 infection of PSI yeast spheroplast cells at 100 uM; procedure, shortened: as §4
[28] = Inhibition of Beta-lactamase at 25 uM by nitrocefin hydrolysis assay
[29] = Inhibition of Beta-lactamase at 25 uM in presence of 0.01% Triton X-100 by nitrocefin hydrolysis assay
[30] = Inhibition of Beta-lactamase at 4 uM in presence of 0.01% Triton X-100 by nitrocefin hydrolysis assay
[31] = biological target: T1, Eukaryotic peptide chain release factor GTP-binding subunit (Saccharomyces cerevisiae); assay: Inhibition of polyhistidine tagged yeast prion protein Sup35 expressed in Escherichia coli BL21 (DE3) assessed as inhibition of amyloid polymerization at 5 uM by thioflavin T fluorescence assay relative to untreated control; procedure, shortened: as §1
[32] = biological target: T1, Eukaryotic peptide chain release factor GTP-binding subunit (Saccharomyces cerevisiae); assay: Inhibition of polyhistidine tagged yeast prion protein Sup35 expressed in Escherichia coli BL21 (DE3) assessed as inhibition of amyloid polymerization at 5 uM in presence of 5 mg/ml BSA by thioflavin T fluorescence assay relative to untreated control; procedure, shortened: as §1
[33] = Inhibition of Beta-lactamase at 4 uM by nitrocefin hydrolysis assay
[34] = Inhibition of Beta-lactamase at 50 uM by nitrocefin hydrolysis assay
[35] = Inhibition of Beta-lactamase at 50 uM in presence of 0.01% Triton X-100 by nitrocefin hydrolysis assay

CC(=O)c1c(O)c(C)c(O)c(Cc2c(O)c3c(c(C(=O)/C=C/c4ccccc4)c2O)OC(C)(C)C=C3)c1O
inhibition [1]: 99.4%
inhibition [2]: 40.5%
inhibition (Mus musculus [3]): 71.1%
inhibition (Mus musculus [4]): Active
inhibition (Mus musculus [5]): Active
inhibition [6]: Active

CCN(CC)CC(=O)Nc1c(C)cccc1C
inhibition [7]: 0%
inhibition (Mus musculus [3]): 0%
inhibition [8]: 1.1%
inhibition [6]: Active

Cc1cc(/N=N/c2ccc(-c3ccc(/N=N/c4cc(C)c(O)c(C(=O)O)c4)cc3)cc2)c(C(=O)O)cc1O
inhibition [9]: 0%
inhibition [10]: 50%

Clc1ccccc1C(c1ccccc1)(c1ccccc1)n1ccnc1 [CLOTRIMAZOLE]
inhibition [11]: 94%
inhibition (INH) [12]: 98%
inhibition [13]: 79%
inhibition [7]: 5.6%
inhibition [14]: 99%
inhibition [15]: 95%
inhibition (Mus musculus [3]): 21.5%
inhibition [8]: 62.7%
inhibition [16]: 30%
Activity (Saccharomyces cerevisiae): Toxic

Oc1ccc(/N=N/c2ccc(Br)cc2)cc1
inhibition [17]: 2.1%
inhibition [18]: 36.4%
inhibition (Mus musculus [3]): 100%
Activity (Saccharomyces cerevisiae): Toxic

OC(Cn1cncn1)(Cn1cncn1)c1ccc(F)cc1F
inhibition [7]: 9%
inhibition (Mus musculus [19]): 5.9%
inhibition [8]: 0%

O=C1C(I)=CC(=C(c2ccccc2C(=O)O)C2C=C(I)C(=O)C(I)=C2)C=C1I [TERAIODOPHENOLPHATHALIN]
inhibition (INH) [20]: 99%
IC50 [21]: 2.5 µM
inhibition (INH) [22]: 30%
inhibition (Mus musculus [19]): 0%
inhibition [23]: Active
inhibition [24]: Active
inhibition [1]: 99.3%
inhibition [2]: 6.8%
inhibition [6]: Active

O=c1cc(-c2ccccc2)oc2cc(O)c(O)c(O)c12
inhibition [7]: 17.6%
inhibition (Mus musculus [19]): 34.3%
inhibition [25]: 0%
inhibition [8]: 95.4%
inhibition [6]: Active
inhibition [26]: 51.8%

COC(=O)C1=C(C)NC(C)=C(C(=O)OCCN(C)Cc2ccccc2)C1c1cccc([N+](=O)[O-])c1 (stereo not given)
inhibition [11]: 88%
inhibition [13]: 55%
inhibition [7]: 0%
inhibition (Mus musculus [19]): 22.7%
inhibition [27]: 50%
inhibition [8]: 61.5%
inhibition [6]: Active

Oc1c(I)cc(Cl)c2cccnc12
inhibition [7]: 0%
inhibition (Mus musculus [19]): 0%
inhibition [28]: 51.6%
inhibition [29]: 6.4%
inhibition [8]: 54.7%

Nc1c(/N=N/c2ccc(-c3ccc(/N=N/c4cc(S(=O)(=O)O)c5ccccc5c4N)cc3)cc2)cc(S(=O)(=O)O)c2ccccc12
inhibition (Mus musculus [19]): 100%
inhibition [30]: 20%
inhibition [31]: 100%
inhibition [32]: 100%
inhibition [33]: 92%

O=C1NC(=O)c2cc(Nc3ccccc3)c(Nc3ccccc3)cc21
inhibition [34]: 97%
inhibition [7]: 44.7%
inhibition [35]: 0.7%
inhibition (Mus musculus [3]): 73.6%
inhibition [8]: 87.1%
inhibition [6]: Active

Clc1ccc(CSC(Cn2ccnc2)c2ccc(Cl)cc2Cl)cc1 (stereo not given)
inhibition [7]: 10.1%
inhibition (Mus musculus [19]): 100%
inhibition [8]: 75.5%
